Positions of bridges follow the written chain, without caps; N, C: chain ends. Non-standard residues stand in square brackets, D forms with d. Residues, ends and D or L forms follow the SMILES beside them. *: point of attachment. d(αMeK) = C[C@@](N)(CCCCN)C(=O)O; dPhg = N[C@@H](C(=O)O)c1ccccc1; Isobutyryl = CC(C)C(=O)*; Abu = CC[C@H](N)C(=O)O

Usually Vd stands for a proportionality between amount in the body and measured concentration, not a real space. A higher Vd goes with extensive tissue distribution. For orientation: AUC means the area under the concentration-time curve, a measure of exposure. Low values mean low exposure, high ones high exposure. For orientation: clearance means a measure of how efficiently the substance is removed, as volume per time. A lower clearance goes with a low capacity for elimination. What is called Cmax is the peak of the concentration-time curve. What is called Papp A→B is the apparent permeability from the apical to the basolateral side of a cell layer. In general, bioavailability refers to dose-corrected exposure relative to a reference, in per cent. Higher therefore signals much systemic uptake. A word on the Papp B→A: it is the apparent permeability from the basolateral to the apical side of a cell layer. Broadly, the Tmax is the time from dosing to the highest level. What is called half-life is the time in which the quantity being followed falls by half. Read a high half-life as slow loss. The term GI50 denotes the concentration that inhibits growth by half.

Data set [1] in a line: Apparent solubility of compound in DMSO. The format is physicochemical.
Data set [2] is described as follows: Apparent solubility of compound in methanol. The format is physicochemical.
Data set [3] in a line: Apparent solubility of compound in acetonitrile. The class given is physicochemical.
Data set [4] can be described thus: Volume of distribution in NOD/SCID mouse plasma at 3 mg/kg, iv up to 24 hrs. The format is ADME, organism-based. A digest of the protocol:
(§1)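 Female NOD-SCID mice, n = 3 per route, received 3 mg/kg IV or 30 mg/kg IP, with an undosed control group (n = 3). Blood was drawn at 5, 15, 30 min and 1, 2, 4, 6 and 24 h. Plasma was separated by centrifugation and stored at −80 °C until analysis. Cmax, Tmax, t1/2, AUC, Cl and VD were derived.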

A short description of data set [5]: AUC in NOD/SCID mouse plasma at 30 mg/kg, ip up to 24 hrs. The format is ADME, organism-based. Set-up: dose 30 mg/kg, time < 24 hr, route intraperitoneal. A digest of the protocol:
as §1

Data set [6] in a line: Clearance in NOD/SCID mouse plasma at 3 mg/kg, iv up to 24 hrs. The class given is ADME, organism-based. In short, it runs like this:
as §1

Data set [7] can be described thus: Cmax in NOD/SCID mouse plasma at 30 mg/kg, ip up to 24 hrs. The class given is ADME, organism-based. Set-up: dose 30 mg/kg, route intraperitoneal. In short, it runs like this: as §1
Data set [8] in a line: Apparent permeability from apical to basolateral side in human Caco2 cells. The class given is ADME, cell-based. The following applies: Caco-2.
A short description of data set [9]: AUC in NOD/SCID mouse plasma at 3 mg/kg, iv up to 24 hrs. The class given is ADME, organism-based. Set-up: time < 24 hr, dose 3 mg/kg, route intravenous. A digest of the protocol: as §1
Data set [10] can be described thus: Metabolic stability in mouse liver microsomes assessed as parent compound remaining after 0.5 hrs. The format is ADME. The following applies: read-out: Stability. (In general: Liver microsomes are a subcellular fraction often used to study metabolism.)
A short description of data set [11]: Bioavailability in NOD/SCID mouse plasma at 30 mg/kg, ip up to 24 hrs. The format is ADME, organism-based.
Data set [12] can be described thus: Apparent permeability from basolateral to apical side in human Caco2 cells. The class given is ADME, cell-based. The following applies: Caco-2. Background: Caco-2 cells form a polarised layer with tight junctions and transporters.
Data set [13] can be described thus: Cmax in NOD/SCID mouse plasma at 3 mg/kg, iv up to 24 hrs. The format is ADME, organism-based. Set-up: dose 3 mg/kg, route intravenous. A digest of the protocol:
as §1

The nature of data set [14]: Tmax in NOD/SCID mouse plasma at 3 mg/kg, iv. The class given is ADME, organism-based. A digest of the protocol: as §1
Data set [15] can be described thus: Tmax in NOD/SCID mouse plasma at 30 mg/kg, ip. The class given is ADME, organism-based. In short, it runs like this:
as §1

The nature of data set [16]: Half life in NOD/SCID mouse plasma at 3 mg/kg, iv. The format is ADME, organism-based. In short, it runs like this: as §1
Data set [17] in a line: Metabolic stability in mouse plasma assessed as parent compound remaining after 0.5 hrs. The format is ADME, cell-free. The following applies: read-out: Stability.
Data set [18] is described as follows: Growth inhibition of human MOLM13 cells assessed as reduction in cell viability after 3 days. The following applies: MOLM-13, 72 h. The class given is functional.
Data set [19] concerns MV4-11. Kind of data set: Growth inhibition of human MV4-11 cells assessed as reduction in cell viability after 3 days. The class given is functional. The following applies: MV4-11, 72 h.
Data set [20] is described as follows: Growth inhibition of human KOPN8 cells assessed as reduction in cell viability after 3 days. The following applies: KOPN-8, 72 h. The class given is functional.

In the case of `Cc1cccc(C(=O)Nc2cc(-c3ccc(CN4CCOCC4)cc3)ccc2N2CCN(C)CC2)c1`, the solubility entry in data set [1], in data set [2] and in data set [3] was “soluble” in each case.

As to `Cc1cccc(C(=O)Nc2cc(-c3ccc(N4CCCC4)cc3)ccc2N2CCN(C)CC2)c1`, the solubility result in data set [1], in [2] and in data set [3] was “soluble” in each case.

As to `Cc1cccc(C(=O)Nc2cc(-c3cccc4c3OCC4)ccc2N2CCN(C)CC2)c1`, the solubility entry in [1], in [2] and in [3] was “soluble” in each case.

For the compound `Cc1cccc(C(=O)Nc2cc(-c3ccccc3CN3CCOCC3)ccc2N2CCN(C)CC2)c1`, the solubility entry in [1], in [2] and in data set [3] was “soluble” in each case.

`Cc1cccc(C(=O)Nc2cc(-c3cccc(CN4CCOCC4)c3)ccc2N2CCN(C)CC2)c1`: the solubility result in [1], in [2] and in [3] was “soluble” each time.

Turning to `CN1CCN(c2ccc(-c3cccc(CN4CCOCC4)c3)cc2NC(=O)c2c[nH]c(=O)cc2C(F)(F)F)CC1`, the Vd in data set [4] came out at 15.6 L/kg. For the same compound, the AUC at 24 h in [5] was 6810 ng·h/mL; in data set [9], 1010 ng·h/mL. Moreover, in data set [6], the clearance was 53.9 mL/min/kg. Moreover, the Cmax amounted to 6.85 µM in [7] and 1.26 µM in data set [13]. Also, the Papp A→B in data set [8] is 0.1 ×10⁻⁶ cm/s. Moreover, the remaining at 0.5 h was 85% in data set [10] and 100% in [17]. The compound also displayed a bioavailability in [11] of 67%. Also, the apparent permeability from basolateral to apical (Papp B→A) in [12] was 16.8 ×10⁻⁶ cm/s. Besides, the Tmax is 5 min in data set [14] and 15 min in data set [15]. For the same compound, the half-life in data set [16] is 287 min.

Regarding `Cc1cccc(C(=O)Nc2cc(-c3cccc(N4CCCC4)c3)ccc2N2CCN(C)CC2)c1`, the solubility result in data set [1], in data set [2] and in [3] was “soluble” in each case.

`Cc1cccc(C(=O)Nc2cc(-c3ccc4c(c3)CCO4)ccc2N2CCN(C)CC2)c1`: the solubility result in data set [1], in [2] and in data set [3] was “soluble” in each case.

For the compound `CC[C@@H]1NC(=O)[C@H](CCCNC(=N)N)NC(=O)[C@](C)(NC(=O)C(C)C)CCCCNC(=O)[C@@H](c2ccccc2)NC1=O` (Isobutyryl-[d(αMeK)]R[Abu][dPhg]; lactam 1-C), the GI50 in data set [18] turned out to be 24 µM; in data set [19], 12.4 µM; in data set [20], 29.7 µM.

The values are drawn from ChEMBL document CHEMBL3797181, “Structure-Based Optimization of a Small Molecule Antagonist of the Interaction Between WD Repeat-Containing Protein 5 (WDR5) and Mixed-Lineage Leukemia 1 (MLL1)” (J Med Chem, 2016).
